From PubChem
Insulin prom inh = TRM-6 insulin promoter activity inhibition; TRM-6 cells (human fetal islet line), insulin promoter-eGFP reporter, imaging; reporter expression induced with tamoxifen; inhibition, % at 2 µM; 130,000 compounds, 0.9% hits;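 active means inhibition above the mean plus 3 SD, with well images judged a real hit on visual review, cut at about 60% in these data, passing the limit was not always enough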
Yeast growth inh = reduces growth of yeast BB579 in restrictive medium; S. cerevisiae BB579 growth, OD615, 48 h; inhibition, % at 10 µM; 140,000 compounds, 0.51% hits;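 active means inhibition above a set limit, 3 SD over the mean compound inhibition, cut at about 44% in these data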
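Test system: DeaD yeast strain BB579 / Buffer or medium: restrictive glucose-based CSMM-D medium / Doses: single 10 µM dose / Schedule: 4 h cell preincubation, 48 h compound exposure, 30 °C humidified / Technique: culture absorbance at 615 nm / Controls: amphotericin B positive control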
Yeast life ext = extends the lifespan of yeast; S. cerevisiae growth with nicotinamide, OD615; deaD strain in restrictive glucose medium; 130,000 compounds, 0.68% hits; inhibition of the nicotinamide effect, % at 10 µM;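 active means inhibition above a set limit, placed 3 SD over the median of all compounds, cut at about 26% in these data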;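 further: 0% = nicotinamide-treated wells and 100% = cells grown without nicotinamide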
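assay system = DeaD-strain S. cerevisiae | measured by = absorbance at 615 nm | probe or stimulus = nicotinamide 1.5 mM | buffer or medium = CSMM-D glucose medium, restrictive | times = 48 h at 30 °C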
MDM2 E3 inh = blocks human Mdm2 ubiquitin ligase activity; signal enhancement, % at 5 µM; cell-based MDM2 ubiquitination luciferase reporter, 2 h; 0 = plate control, 100 = twice control, blank-subtracted; Q00987; 210,000 compounds, 0.11% hits;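 active means signal enhancement of 30% or more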;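 further: luminescence tracks abundance of the self-degrading MDM2-luciferase fusion protein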
Target sequence (Q00987 whole entry, looked up, the tested form may be a part): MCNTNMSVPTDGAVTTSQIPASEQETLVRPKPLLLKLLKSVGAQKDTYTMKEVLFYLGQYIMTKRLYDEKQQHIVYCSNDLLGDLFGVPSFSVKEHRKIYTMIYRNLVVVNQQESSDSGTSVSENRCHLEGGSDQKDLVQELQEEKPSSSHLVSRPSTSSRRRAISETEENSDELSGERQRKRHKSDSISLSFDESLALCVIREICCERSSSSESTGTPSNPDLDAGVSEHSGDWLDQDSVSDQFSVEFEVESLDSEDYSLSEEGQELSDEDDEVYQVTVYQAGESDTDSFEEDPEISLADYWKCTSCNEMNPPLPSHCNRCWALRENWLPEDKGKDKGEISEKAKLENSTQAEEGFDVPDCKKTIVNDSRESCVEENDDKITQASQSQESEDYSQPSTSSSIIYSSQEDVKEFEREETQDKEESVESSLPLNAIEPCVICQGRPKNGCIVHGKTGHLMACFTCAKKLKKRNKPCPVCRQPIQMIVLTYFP
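Buffer or medium: Cells held in DMEM | Assay system: Stable mammalian line carrying autodegrading MDM2–luciferase fusion reporter | Quantity: 2000 cells/well | Times: 4 h settle plus 2 h compound, 37 °C | Doses: One concentration, 5 µM, with 0.2% DMSO | Technique: Luminescence with SteadyLite reagent, 15 min at room temperature | Benchmarks: Plate controls and plate blanks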
Measles CPE = protection of cells from measles virus | Measles virus-infected cells, CPE protection, absorbance | protection (pct of control), % at 4 µM | 140,000 compounds, 1.5% hits | AID 841; in the data active means protection mostly above about 24%, no sharp cut-off; inactive means mostly below about 26%
RAM inhibit = blocks the yeast RAM network | inhibition, % at 50 µM | S. cerevisiae dse1pr::URA3 reporter, 5-FOA growth OD615, 2 d; analog-sensitive cbk1-as2 kinase mutant strain | 190,000 compounds, 1.8% hits;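 active means inhibition above a set limit, 3 SD over mean compound inhibition, cut at about 8.4% in these data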;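 further: 0% = DMSO-only wells with no growth and 100% = 10 µM 1-NA-PP1 full growth; inhibition rescues growth on 5-FOA so higher OD means more RAM inhibition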
An asterisk follows results filed as active; . = not tested or not shown. In the library only some 4% were active in any assay of this set; here they are far more common.

SMILES | Insulin prom inh | Yeast growth inh | Yeast life ext | MDM2 E3 inh | Measles CPE | RAM inhibit
CCCn1c(SCC(=O)NC(C)(C)C)nnc1C(C)C | 46 | -65 | -6 | 0 | 12 | 1
O=C(Cc1ccc(Cl)cc1)NCCCn1ccnc1 | 38 | 5 | -4 | -29 | 15 | 0
Cn1c(=O)[nH]c(=O)c2c1nc(Br)n2CCCc1ccccc1 | 10 | 25 | -7 | 30* | 14 | 1
O=C(CSc1nnc(-c2ccc(Cl)cc2Cl)n1C1CCCCC1)N1CCCC1 | -100 | -26 | -10 | -13 | 2 | 1
Cc1ccc(CNC(=O)C23CN(Cc4ccccc4)CC2C(c2ccc([N+](=O)[O-])cc2)=NO3)cc1 (stereo not drawn) | 44 | -41 | -22 | -11 | 41* | 4
O=C(OCc1ccccc1)c1cn(-c2ccccc2)nc1-c1ccncc1 | -12 | -13 | -13 | 5 | 4 | 3
C=CC(O)Cc1c(C)n[nH]c1C (stereo not drawn) | 77* | -9 | -4 | -1 | 8 | 2
Cc1cccnc1NC(=S)Nc1ccc(Br)cc1Cl | . | . | . | -6 | . | 8.5*
C=CCN1C(=O)S/C(=C\c2ccc(N3CCOCC3)cc2C)C1=O | 11 | -25 | -5 | -27 | 5 | 8.6*
Cc1ccc2c(c1)c(Sc1ccccc1)c(CC(=O)O)n2C | 63 | -48 | 27* | 1 | 9 | 6
COc1ccc(-n2c(N)c(C(=O)NCc3ccco3)c3nc4ccccc4nc32)cc1OC | 43 | -33 | 9 | -5 | 6 | 6
O=C(c1nc2ncccn2n1)N1CCN(c2ccccc2)CC1 | -23 | 8 | -8 | 6 | 43* | 3
CC(=O)c1ccc(NC(=O)COC(=O)c2nc(Cl)ccc2Cl)cc1 | . | . | . | -5 | . | 5
O=[N+]([O-])c1ccccc1/C=N/n1c(-c2cccnc2)n[nH]c1=S | 0 | -18 | 1 | -28 | 13 | 4
COc1cc(OC)c(NC(=O)c2c(-c3ccccc3)noc2C)cc1Cl | 79* | -41 | -4 | -5 | 2 | 3
Cc1ccc(-c2noc(C3CCCN(C(=O)c4ccc(F)cc4F)C3)n2)cc1 (stereo not drawn) | -18 | -34 | -3 | -16 | 13 | 1
COc1ccc(C2(C(=O)O)CCCC2)cc1 | -14 | -27 | 35* | -7 | 6 | 2
O=S(=O)(c1ccc(S(=O)(=O)N2CCCC2)cc1)N1CCCCCC1 | . | -35 | -8 | -17 | 14 | -1
O=C(O)c1cccc(NC(=S)N/N=C/c2cccc(O)c2)c1 | 78* | . | . | -33 | . | 1
Cc1ccc(S(=O)(=O)N(CC(=O)Nc2ccccc2C(=O)O)c2ccccc2)cc1 | . | . | . | -7 | . | 8.7*
CCNc1nc(NCC)n2c(SCC(=O)c3ccccc3F)nnc2n1 | . | . | . | 9 | . | 2
COC(=O)C1=C(C)N(Cc2ccco2)C(=O)/C1=C\c1ccc([N+](=O)[O-])cc1 | . | . | . | -1 | . | 10.0*
Cc1ccnc(NC(=O)c2c(-c3ccccc3Cl)noc2C)c1 | -33 | 4 | 0 | -1 | 24* | 3
COc1cc(OC)c(NC(=O)c2ccoc2C)cc1Cl | 71* | -17 | -15 | -30 | 7 | 1
CSc1ccccc1NC(=O)CN(c1cc(C)cc(C)c1)S(C)(=O)=O | -36 | -35 | -3 | 6 | 7 | -1
SMILES | Insulin prom inh | Yeast growth inh | Yeast life ext | MDM2 E3 inh | Measles CPE | RAM inhibit
O=C(N[C@@H](Cc1ccccc1)C(=O)OCc1ccccc1)c1nc[nH]c1C(=O)NCc1ccccc1 | . | . | . | . | . | 9.2*
CCOC(=O)C1(CC)NC(c2ccc(OC)cc2OC)C2C(=O)N(C)C(=O)C21 (stereo not drawn) | . | . | . | -5 | . | 1
O=C(Nc1cc(Cl)cc(Cl)c1)N1CCCC1 | . | . | . | -10 | . | .
Cc1ccc(F)cc1NCC(=O)Nc1ccc(Cl)cc1F | . | -21 | -7 | -13 | 28 | 1
CCN1CCN(C(=O)Nc2ccccc2OC)CC1 | -7 | -20 | . | 0 | 8 | 1
CCCCn1c(SCC(=O)Nc2ccc(OC)cc2)nc2ccc(N3CCOCC3)cc2c1=O | 5 | -33 | -15 | -21 | 53* | 3
Cc1cc(NS(=O)(=O)c2ccc(NC(=O)C(C)Oc3ccc4c(C)cc(=O)oc4c3)cc2)no1 (stereo not drawn) | 62 | -40 | 17 | -17 | 5 | 10*
CN(C)c1ccc(/C=C/c2ccc3ccccc3[n+]2C)cc1 | . | 66* | 2 | -53 | 4 | 2
CC(=O)Nc1ccc(-c2csc(NC(=O)CCCc3cccs3)n2)cc1 | -3 | -14 | 1 | 4 | 110* | 4
O=C(NC1CCCC1)C(c1cccs1)N(C(=O)c1ccco1)c1ccc2c(c1)OCO2 (stereo not drawn) | -231 | -20 | . | . | 15 | 0
COc1ccc(-c2[nH]ncc2C=O)cc1 | 60* | -11 | -2 | -11 | 9 | 1
O=C(NCCCn1ccnc1)c1ccncc1 | 11 | 19 | -20 | 7 | 14 | 1
O=[N+]([O-])c1ccc2nc(SCc3ccccc3Cl)sc2c1 | . | -28 | -12 | -3 | 3 | 9.6*
CN1/C(=C\C=C2/SC(=S)N(CC(=O)O)C2=O)C(C)(C)c2ccccc21 | . | . | . | -13 | . | 9.1*
CCOC(=O)CSc1nnc(CNC(=O)c2ccc(S(=O)(=O)N3CCCC3)cc2)n1C | 90* | 0 | -19 | -1 | 20 | -1
COc1cc(/C=N/NC(=O)C2COc3ccccc3O2)ccc1O (stereo not drawn) | . | . | . | -1 | . | .
Cc1cccnc1NC(=O)NC(=O)c1ccc(C(C)(C)C)s1 | . | . | . | -7 | . | .
Cn1cc(CN2CCc3ccccc3C2)c2ccccc21 | 81* | -14 | 5 | -10 | 6 | 0
O=C(NCC(=O)N(c1ccc(F)cc1)C(C(=O)NC1CCCC1)c1cccnc1)c1cccs1 (stereo not drawn) | . | . | . | 1 | . | 8.9*
COc1cc(/C=N/Nc2nc(=O)[nH]nc2C)ccc1O | . | . | . | -6 | . | .
COCCNC(=S)N1CCN(Cc2cccc(OC)c2)CC1 | . | . | . | -8 | . | 0
CCN(CC)c1ccc(/C=N/NC(=S)NCc2ccco2)cc1 | 100* | 2 | -4 | 7 | 11 | 0
O=C(CC1SC2=NCCN2C1=O)Nc1ccc(Cl)cc1 (stereo not drawn) | 77* | -42 | -13 | -11 | 12 | 3
O=[N+]([O-])c1ccc(N=Nc2ccc(O)cc2O)cc1 | 32 | 83* | -12 | 14 | 5 | 2
Cn1c(=O)n(C)c2cc([N+](=O)[O-])c(N3CCN(C(=O)c4ccccc4)CC3)cc21 | 10 | -27 | -4 | -7 | 5 | -1
